Source: ChEMBL document CHEMBL3232756, “Synthesis and biological evaluation of N-dehydrodipeptidyl-N,N'-dicyclohexylurea analogs” (Eur J Med Chem, 2014)
Converted amounts (≈) assume the structure as drawn.

Key:
[1] = Cytotoxicity against brine shrimps larvae assessed as mortality after 24 hrs; type: organism-based; conditions: artemia, in vivo; read-out: ED50
Summary of the method: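 Shrimp eggs were hatched in filtered artificial sea water (38 g sea salt/L) in a divided tank. Larvae were exposed in vials at several concentrations under a lamp, and survivors were counted 24 h later. ED50 and 95% confidence intervals were derived from % larvae surviving by Finney probit analysis.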

Aspergillus niger = assay: Antimicrobial activity against Aspergillus niger MTCC 292 at 0.02 ml of 1 mg/ml after 24 hrs by cup plate method; type: functional; conditions: MTCC 292, 24 h, read-out: DIZ
Summary of the method: (§1)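 Cup-plate diffusion on Mueller-Hinton/nutrient agar swab-streaked with suspension, 6 mm cups bored. Each compound at 1 mg/ml in DMSO, 0.02 ml per cup; DMSO as solvent control. Amoxicillin for bacteria and fluconazole for fungi at 200 and 500 respectively as references. Incubation 37 °C for 24 h. Inhibition zone diameter in mm, triplicate, mean ± SD.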

Brain = assay: Antioxidant activity against lipid peroxidation in Wister rat brain homogenates assessed as thiobarbituric acid reactive substance formation after 30 mins by spectrophotometer analysis; type: functional, tissue-based; conditions: 0.5 h
Summary of the method: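 Whole brain minus cerebellum from overnight-fasted rats of either sex, 200–220 g. Homogenized 10% w/v in 0.15 M KCl and spun at 800 rpm for 10 min. Reaction incubated 37 °C for 30 min, then TBA:TCA (1:1) and BHT added, heated 80 °C for 20 min, cooled, centrifuged, A532 read.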

Bacillus subtilis = assay: Antimicrobial activity against Bacillus subtilis MTCC 441 at 0.02 ml of 1 mg/ml after 24 hrs by cup plate method; type: functional; conditions: MTCC 441, 24 h, read-out: DIZ; summary of the method: as §1
Staphylococcus aureus = assay: Antimicrobial activity against Staphylococcus aureus MTCC 96 at 0.02 ml of 1 mg/ml after 24 hrs by cup plate method; type: functional; conditions: MTCC 96, 24 h, read-out: DIZ; summary of the method: as §1
[2] = Antioxidant activity assessed as hydroxyl radical scavenging activity after 15 mins; type: functional
Summary of the method: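 Deoxyribose degradation mix: 2-deoxy-2-ribose 2.8 mM, KH2PO4–KOH 20 mM pH 7.4, FeCl3, EDTA, H2O2 1.0 mM, ascorbic acid, plus compound in methanol. Incubated 1 h at 37 °C. A 0.5 ml aliquot taken with 1 ml 2.8% TCA and 1 ml 1% TBA, heated 90 °C for 15 min, cooled, A532 read. % inhibition against blank.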

Mus musculus [3] = assay: Acute toxicity in Swiss albino mouse assessed as gross behavioral changes up to 1500 mg/kg, po; type: organism-based; parameters: dose 1500 mg/kg, route oral; conditions: in vivo
Summary of the method: (§2)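 Swiss albino mice (6–8 weeks, 25–30 g) were dosed orally at 500, 1000 or 1500 mg/kg, following OECD guidelines. Body weight, food and water intake, behavioural patterns and mortality were recorded and compared with a control group.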

[4] = Antioxidant activity assessed as trolox equivalents of cupric reducing antioxidant capacity after 30 mins; type: functional
Summary of the method: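 Mix of 1 ml CuCl2 (10 mM), 1 ml ethanolic neocuproine (7.5 mM), 1 ml ammonium acetate buffer (pH 7.0, 1 M), 1 ml compound or standard solution and 0.1 ml water, total 4.1 ml. A450 read after 30 min against reagent blank. TEAC = ε test/ε Trolox.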

Candida albicans = assay: Antimicrobial activity against Candida albicans MTCC 227 at 0.02 ml of 1 mg/ml after 24 hrs by cup plate method; type: functional; conditions: MTCC 227, 24 h, read-out: DIZ; summary of the method: as §1
Mus musculus [5] = assay: Analgesic activity in Swiss albino mouse assessed as inhibition of acetic acid-induced writhing response at 100 mg/kg, po administered 1 hr before acetic acid challenge after 5 mins; type: functional
Rattus norvegicus = assay: Antiinflammatory activity in Wister rat assessed as inhibition of carrageenan-induced paw edema at 100 mg/kg, po administered 1 hr before carrageenan challenge measured after 3 hrs by plethysmograph analysis; type: functional
Summary of the method: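 Rats of either sex, 150–220 g, food withheld 4 h. Compound or diclofenac sodium 100 mg/kg p.o., or 0.5% sodium CMC at 10 ml/kg as vehicle control, given 1 h before 0.05 ml of 1% carrageenan subplantar into the right hind paw. Paw volume read by water-displacement plethysmograph at 0, 30, 60, 120 and 180 min. % edema inhibition = 100(1−Vt/Vc); n=5, control n=6; ANOVA/Dunnett.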

[6] = system: Radical scavenging activity; assay: Antioxidant activity assessed as DPPH radical scavenging activity after 20 to 30 mins; type: functional
Summary of the method: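 Test solution (2 ml at 25, 50, 75, 100, 125) mixed with 2 ml ethanolic DPPH, held in the dark at ambient temperature 20–30 min, then A517 read against an ethanol blank. Tocopherol used as standard. % scavenging = (Acontrol−Atest)/Acontrol×100, run in triplicate. IC50 read graphically from the % scavenging versus concentration plot.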

Pseudomonas aeruginosa = assay: Antimicrobial activity against Pseudomonas aeruginosa MTCC 1688 at 0.02 ml of 1 mg/ml after 24 hrs by cup plate method; type: functional; conditions: MTCC 1688, 24 h, read-out: DIZ; summary of the method: as §1
Mus musculus [7] = assay: Acute toxicity in Swiss albino mouse assessed as mortality up to 1500 mg/kg, po; type: organism-based; parameters: dose 1500 mg/kg, route oral; conditions: in vivo; summary of the method: as §2
Escherichia coli = assay: Antimicrobial activity against Escherichia coli ESS 2231 at 0.02 ml of 1 mg/ml after 24 hrs by cup plate method; type: functional; conditions: ESS 2231, 24 h, read-out: DIZ; summary of the method: as §1

SMILES	LC50 at 24 h [1]	zone of inhibition at 1000 µg/mL (Aspergillus niger)	IC50 (Brain)	zone of inhibition at 1000 µg/mL (Bacillus subtilis)	zone of inhibition at 1000 µg/mL (Staphylococcus aureus)	IC50 [2]	Activity (Mus musculus [3])	TEAC (Trolox equivalents) [4]	zone of inhibition at 1000 µg/mL (Candida albicans)	inhibition in vivo at 100 mg/kg (Mus musculus [5])	inhibition in vivo at 100 mg/kg (Rattus norvegicus)	IC50 [6]	zone of inhibition at 1000 µg/mL (Pseudomonas aeruginosa)	Activity (Mus musculus [7])	zone of inhibition at 1000 µg/mL (Escherichia coli)
COc1cc([C@@H]2c3cc4c(cc3[C@H](O)[C@H]3COC(=O)[C@H]23)OCO4)cc(OC)c1OC [PODOFILOX]	3.77 µg/mL (≈ 9.1 µM)	–	–	–	–	–	–	–	–	–	–	–	–	–	–
O=C(NCC(=O)N(C(=O)NC1CCCCC1)C1CCCCC1)/C(=C\c1ccccc1)NC(=O)c1ccccc1	6.02 µg/mL (≈ 11.3 µM)	19.1 mm	58.8 µM	19.2 mm	18.1 mm	57.1 µM	Non-toxic	0.89	20.7 mm	54%	35.5%	49.8 µM	19.4 mm	Non-toxic	20.2 mm
COc1ccc(/C=C(/NC(=O)c2ccccc2)C(=O)NC(CS)C(=O)N(C(=O)NC2CCCCC2)C2CCCCC2)cc1 (stereo unspecified)	–	20.3 mm	127 µM	20.1 mm	19.2 mm	97.2 µM	Non-toxic	2.91	19.8 mm	36%	31.5%	88.7 µM	17.7 mm	Non-toxic	16.4 mm
O=C(NC(CS)C(=O)N(C(=O)NC1CCCCC1)C1CCCCC1)/C(=C\c1ccc(O)cc1)NC(=O)c1ccccc1 (stereo unspecified)	4.38 µg/mL (≈ 7.39 µM)	24.5 mm	54.4 µM	24.4 mm	24.8 mm	54 µM	Non-toxic	3.91	26.6 mm	43.2%	41.3%	47.2 µM	20.7 mm	Non-toxic	23.5 mm
Cc1ccc(/C=C(/NC(=O)c2ccccc2)C(=O)NC(CS)C(=O)N(C(=O)NC2CCCCC2)C2CCCCC2)cc1 (stereo unspecified)	–	15.4 mm	113 µM	15.8 mm	16.8 mm	66.3 µM	Non-toxic	2.36	14.2 mm	41.2%	35.5%	84 µM	18.4 mm	Non-toxic	22.7 mm
Cc1ccc(/C=C(/NC(=O)c2ccccc2)C(=O)NCC(=O)N(C(=O)NC2CCCCC2)C2CCCCC2)cc1	–	14.5 mm	127 µM	13.2 mm	15.5 mm	101 µM	Non-toxic	1.24	13.4 mm	48.8%	23.9%	71.9 µM	17.6 mm	Non-toxic	13.3 mm
O=C(NCC(=O)N(C(=O)NC1CCCCC1)C1CCCCC1)/C(=C\c1ccc(Cl)cc1)NC(=O)c1ccccc1	–	13.5 mm	96.8 µM	13.5 mm	11.8 mm	83.7 µM	Non-toxic	0.93	12.7 mm	27.6%	15.2%	83.7 µM	9.2 mm	Non-toxic	16.3 mm
COc1cc(/C=C(/NC(=O)c2ccccc2)C(=O)NC(CS)C(=O)N(C(=O)NC2CCCCC2)C2CCCCC2)ccc1O (stereo unspecified)	–	19.3 mm	81.6 µM	20.2 mm	22.1 mm	92.8 µM	Non-toxic	3.6	20.4 mm	48%	38.4%	–	20.8 mm	Non-toxic	24.6 mm
O=C(O)Cc1ccccc1Nc1c(Cl)cccc1Cl [DICLOFENAC SODIUM]	–	–	–	–	–	–	–	–	–	–	66.8%	–	–	–	–
O=C(NCC(=O)N(C(=O)NC1CCCCC1)C1CCCCC1)/C(=C\c1ccc(F)cc1)NC(=O)c1ccccc1	–	20.8 mm	97.2 µM	20.1 mm	19.3 mm	88.7 µM	Non-toxic	1.22	19.2 mm	22%	20.6%	88.7 µM	17.6 mm	Non-toxic	16.5 mm
O=C1O[C@H]([C@@H](O)CO)C(O)=C1O [ASCORBIC ACID]	–	–	–	–	–	49.9 µM	–	2.63	–	–	–	–	–	–	–
Cc1cc(C(C)(C)C)c(O)c(C(C)(C)C)c1 [BUTYLATED HYDROXYTOLUENE]	–	–	57.8 µM	–	–	–	–	–	–	–	–	–	–	–	–
CC(C)c1ccc(/C=C(/NC(=O)c2ccccc2)C(=O)NCC(=O)N(C(=O)NC2CCCCC2)C2CCCCC2)cc1	–	21.2 mm	60.4 µM	18.4 mm	16.4 mm	60.4 µM	Non-toxic	1.19	13.1 mm	47.4%	26%	61 µM	17.3 mm	Non-toxic	18.1 mm
O=C(NC(CS)C(=O)N(C(=O)NC1CCCCC1)C1CCCCC1)/C(=C\c1ccc(F)cc1)NC(=O)c1ccccc1 (stereo unspecified)	–	18.2 mm	74.7 µM	14.5 mm	11.4 mm	51 µM	Non-toxic	3.6	17.1 mm	42%	25%	58.8 µM	16.6 mm	Non-toxic	14.3 mm
CC(=O)Oc1ccccc1C(=O)O [ASPIRIN]	–	–	–	–	–	–	–	–	–	63.1%	–	–	–	–	–
COc1ccc(/C=C(/NC(=O)c2ccccc2)C(=O)NCC(=O)N(C(=O)NC2CCCCC2)C2CCCCC2)cc1	–	18.8 mm	108 µM	11.3 mm	14.3 mm	92.7 µM	Non-toxic	1.24	19.6 mm	39.6%	12%	92.7 µM	10.3 mm	Non-toxic	15.8 mm
